Laboratory results taken from ChEMBL document CHEMBL3352193, “Synthesis of novel substituted purine derivatives and identification of the cell death mechanism” (Eur J Med Chem, 2015).
Activity calls are given as the source filed them. The calls are words filed in the database; no cut-off is given here.

Legend:
Huh-7 [1] = assay: Cytotoxicity against human HuH7 cells at 2.5 to 40 uM after 72 hrs by SRB assay; format: functional, cell-based
Outline: (§1)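 SRB screen. Cells seeded at 2000–10,000/well and treated next day for 72 h with 40, 20, 10, 5 and 2.5 µM (DMSO under 1%). TCA fixation, 0.4% SRB staining, Tris solubilization, absorbance at 515 nm. Growth inhibition calculated relative to DMSO-only wells. IC50 derived from the five-concentration inhibition percentages.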

HCT-116 = assay: Cytotoxicity against human HCT116 cells at 2.5 to 40 uM after 72 hrs by SRB assay; format: functional, cell-based; outline: as §1
T47D [2] = assay: Cytotoxicity against human T47D cells at 2.5 to 40 uM after 72 hrs by SRB assay; format: functional, cell-based; outline: as §1
T47D [3] = assay: Cytotoxicity against human T47D cells after 72 hrs by SRB assay; format: functional, cell-based
[4] = Cytotoxicity against human HCT116 cells after 72 hrs by SRB assay; format: functional, cell-based; conditions: HCT-116, 72 h; outline: as §1
[5] = Cytotoxicity against human HuH7 cells after 72 hrs by SRB assay; format: functional, cell-based; conditions: Huh-7, 72 h
Outline: (§2)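 Sulforhodamine B assay. Cells seeded at 2000–10,000/well and treated the next day in triplicate with ten concentrations (DMSO vehicle, under 1% final) for 24, 48 or 72 h at 37 °C, 5% CO2. Fixed with ice-cold TCA for 1 h at 4 °C, stained with 0.4% SRB in 1% acetic acid, dye solubilized in 10 mM Tris base, A515 read. % inhibition = 100 × (1 − OD drug/OD DMSO). IC50 taken from dose–response curves.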

HepG2 = assay: Cytotoxicity against human HepG2 cells after 72 hrs by SRB assay; format: functional, cell-based; conditions: HepG2, 72 h; outline: as §2
[6] = Cytotoxicity against human Hep3B cells after 72 hrs by SRB assay; format: functional, cell-based, Hep 3B2
Outline: (§3)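 Liver cancer cell panel, SRB assay after 72 h exposure to ten concentrations (DMSO vehicle under 1%). TCA-fixed, SRB-stained, absorbance at 515 nm. Percent cell death calculated against DMSO-only wells, and IC50 read from dose–response curves.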

PLC = assay: Cytotoxicity against human PLC cells after 72 hrs by SRB assay; format: functional, cell-based; outline: as §3
[7] = Cytotoxicity against human SKHEP1 cells after 72 hrs by SRB assay; format: functional, cell-based; conditions: SK-HEP1, 72 h; outline: as §3
[8] = Cytotoxicity against human Mahlavu cells after 72 hrs by SRB assay; format: functional, cell-based; outline: as §2
[9] = Cytotoxicity against human FOCUS cells after 72 hrs by SRB assay; format: functional, cell-based; outline: as §2
[10] = Cytotoxicity against human SNU182 cells after 72 hrs by SRB assay; format: functional, cell-based; conditions: SNU-182, 72 h; outline: as §3
[11] = Cytotoxicity against human SNU475 cells after 72 hrs by SRB assay; format: functional, cell-based, SNU-475; conditions: Homo sapiens, SNU-475, 72 h; read-out: IC50; outline: as §3
Huh-7 [12] = assay: Cytotoxicity against human HuH7 cells assessed as condensed apoptotic nuclei after 72 hrs by Hoechst […] staining-based fluorescence microscopy; format: functional, cell-based
FOCUS = assay: Cytotoxicity against human FOCUS cells assessed as condensed apoptotic nuclei after 72 hrs by Hoechst […] staining-based fluorescence microscopy; format: functional, cell-based
Mahlavu [13] = assay: Induction of apoptosis in human Mahlavu cells assessed as PARP cleavage at IC50 after 72 hrs by Western blotting analysis; format: functional, cell-based
Mahlavu [14] = assay: Induction of […] in human Mahlavu cells assessed as PARP cleavage at IC50 after 72 hrs by Western blotting analysis; format: functional, cell-based
Mahlavu [15] = assay: Induction of apoptosis in human Mahlavu cells assessed as Bcl2 expression at IC50 after 72 hrs by Western blotting analysis; format: functional, cell-based
Mahlavu [16] = assay: Induction of apoptosis in human Mahlavu cells assessed as total cytochrome c level at IC50 after 72 hrs by Western blotting analysis; format: functional, cell-based
Huh-7 [17] = assay: Reduction in intrinsic cellular ATP consumption in human HuH7 cells at IC50 after 24 hrs by bioluminescence assay; format: functional, cell-based
Outline: (§4)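 Cells treated for 24 h, with staurosporine as positive control and DMSO-only controls. 20 µg lysate protein in kinase buffer (40 mM Tris-HCl pH 7.6, 20 mM MgCl2, 0.1 mg/ml BSA), no exogenous ATP added. Luciferase ATP-detection reagent added, 10 min in the dark at room temperature, then luminescence read. Higher signal taken as reduced ATP consumption.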

Mahlavu [18] = assay: Reduction in intrinsic cellular ATP consumption in human Mahlavu cells at IC50 after 24 hrs by bioluminescence assay; format: functional, cell-based; outline: as §4

SMILES | inhibition (Huh-7 [1]) | inhibition (HCT-116) | inhibition (T47D [2]) | IC50 (T47D [3]) [µM] | IC50 [4] [µM] | IC50 [5] [µM] | also measured
Nc1ncnc2c1ncn2CCN1CCN(CCO)CC1 | inactive | inactive | inactive |  |  |  | 
Cc1ccc(S(=O)(=O)n2cnc3c(NCc4ccc(F)cc4F)ncnc32)cc1 | inactive | inactive |  | 116 |  |  | 
Clc1ccc(CNc2ncnc3[nH]cnc23)c(Cl)c1 | inactive | inactive |  | 147 |  |  | 
OC[C@H]1O[C@@H](n2cnc3c2N=CNC[C@H]3O)C[C@@H]1O | inactive | inactive | inactive |  |  |  | 
CCOC(=O)Cn1cnc2c(NCc3cccc(C(F)(F)F)c3)ncnc21 | inactive |  | inactive |  | > 200 |  | 
c1nc(NC2CC2)c2nc[nH]c2n1 | inactive | inactive | inactive |  |  |  | 
CCOC(=O)Cn1cnc2c(N3CCN(c4ccc(C(F)(F)F)cc4)CC3)ncnc21 |  |  | inactive |  | 72.4 | 53.3 | 
Nc1nc(Cl)nc2c1ncn2[C@H]1C[C@H](O)[C@@H](CO)O1 [CLADRIBINE] |  |  |  | 0.7 | 0.3 | 1.8 | 
OCCN1CCN(c2[nH]cnc3ncnc2-3)CC1 | inactive | inactive | inactive |  |  |  | 
FC(F)(F)c1ccc(N2CCN(c3ncnc4[nH]cnc34)CC2)cc1 |  |  |  | 39.4 | 5.1 | 3.2 | IC50 (HepG2): 3.7 µM; IC50 [6]: 6.7 µM; IC50 (PLC): 10.5 µM; IC50 [7]: 4.9 µM; IC50 [8]: 2.3 µM; IC50 [9]: 2.9 µM; IC50 [10]: 55.4 µM; IC50 [11]: 9.6 µM; Activity (Huh-7 [12]): Active; Activity (FOCUS): Active; Activity (Mahlavu [13]): inactive; Activity (Mahlavu [14]): inactive; Activity (Mahlavu [15]): inactive; Activity (Mahlavu [16]): inactive; Activity (Huh-7 [17]): Active; Activity (Mahlavu [18]): Active
O=c1[nH]cc(F)c(=O)[nH]1 [FLUOROURACIL] |  |  |  | 7.9 | 6 |  | 
OCCNc1ncnc2[nH]cnc12 | inactive | inactive | inactive |  |  |  | 
Nc1ncnc2c1ncn2CCNCCNc1ccccc1 | inactive | inactive | inactive |  |  |  | 
c1ccc(CN2CCC(Nc3ncnc4[nH]cnc34)CC2)cc1 | inactive | inactive | inactive |  |  |  | 
Fc1ccc(CNc2ncnc3[nH]cnc23)c(F)c1 | inactive | inactive | inactive |  |  |  | 
COc1ccc(CNc2ncnc3[nH]cnc23)cc1 | inactive |  | inactive |  | 86.6 |  | 
C1=CC(CCNc2ncnc3[nH]cnc23)CCC1 (stereo not drawn) |  |  |  | 40.3 | 12.9 | 14.2 | 
Cc1ccc(S(=O)(=O)n2cnc3c(N4CCN(c5ccc(C(F)(F)F)cc5)CC4)ncnc32)cc1 |  |  |  | 42.7 | 4.5 | 1.4 | IC50 (HepG2): 1.2 µM; IC50 [6]: 2.9 µM; IC50 (PLC): 3.7 µM; IC50 [7]: 1.7 µM; IC50 [8]: 1 µM; IC50 [9]: 1 µM; IC50 [10]: 8.4 µM; IC50 [11]: 5.4 µM; Activity (Huh-7 [12]): Active; Activity (FOCUS): Active; Activity (Mahlavu [13]): inactive; Activity (Mahlavu [14]): inactive; Activity (Mahlavu [15]): inactive; Activity (Mahlavu [16]): inactive; Activity (Huh-7 [17]): Active; Activity (Mahlavu [18]): Active
Cc1ccc(S(=O)(=O)n2cnc3c(NC4CC4)ncnc32)cc1 | inactive | inactive | inactive |  |  |  | 
Cc1ccc(S(=O)(=O)n2cnc3c(NCc4ccc(Cl)cc4Cl)ncnc32)cc1 |  |  |  | 47.6 | 28.1 | 26.9 | 

SMILES | inhibition (Huh-7 [1]) | inhibition (HCT-116) | inhibition (T47D [2]) | IC50 (T47D [3]) [µM] | IC50 [4] [µM] | IC50 [5] [µM] | also measured
CC(C)NCCNCCn1cnc2c(N)ncnc21 | inactive | inactive | inactive |  |  |  | 
Cc1ccc(S(=O)(=O)n2cnc3c(N4CCC(C)CC4)ncnc32)cc1 |  |  |  | 22.5 | 14.6 | 17.8 | 
CCNCCNCCn1cnc2c(N)ncnc21 | inactive | inactive | inactive |  |  |  | 
FC(F)(F)c1cccc(CNc2ncnc3[nH]cnc23)c1 |  |  | inactive |  | 102 | 68.3 | 
Cc1ccc(S(=O)(=O)n2cnc3c(NCCC4C=CCCC4)ncnc32)cc1 (stereo not drawn) |  |  |  | 34.5 | 8.7 | 9.4 | 
Nc1ncnc2c1ncn2CCN1CCN(CCN2CCOCC2)CC1 | inactive | inactive | inactive |  |  |  | 
Nc1ncnc2c1ncn2CCNCCN1CCOCC1 | inactive | inactive | inactive |  |  |  | 
CN1CCN(NCCn2cnc3c(N)ncnc32)CC1 | inactive | inactive | inactive |  |  |  | 
CC1CCN(c2ncnc3[nH]cnc23)CC1 | inactive | inactive | inactive |  |  |  | 
Cc1ccc(S(=O)(=O)n2cnc3c(Cl)ncnc32)cc1 |  |  |  | 13.9 | 22.8 | 20.8 | 
Nc1ncnc2c1ncn2CCNCCN1CCCC1 | inactive | inactive | inactive |  |  |  | 
COc1ccc(CNc2ncnc3c2ncn3S(=O)(=O)c2ccc(C)cc2)cc1 | inactive | inactive | inactive |  |  |  | 
CC1CCN(c2ncnc3c2ncn3C2CCCC2)CC1 |  |  |  | 21 | 16.6 | 17.4 | 
CN(C)CCNCCn1cnc2c(N)ncnc21 | inactive | inactive | inactive |  |  |  | 
CCOC(=O)Cn1cnc2c(NCc3ccc(Cl)cc3Cl)ncnc21 | inactive | inactive |  | 99.9 |  |  | 
Nc1nc(F)nc2c1ncn2[C@@H]1O[C@H](CO)[C@@H](O)[C@@H]1O [FLUDARABINE] |  |  |  | 46.2 | 6.6 | 60.1 | 
CCOC(=O)Cn1cnc2c(N3CCN(CCO)CC3)ncnc21 | inactive | inactive | inactive |  |  |  | 
O=CN1CCN(c2ncnc3[nH]cnc23)CC1 | inactive | inactive | inactive |  |  |  | 
c1ccc(NCCNc2ncnc3[nH]cnc23)cc1 | inactive |  | inactive |  | 132 |  | 
